From ChEMBL document CHEMBL1149165, “Significant differences in biological parameters between prodrugs cleavable by carboxypeptidase G2 that generate 3,5-difluoro-phenol and -aniline nitrogen mustards in gene-directed enzyme prodrug therapy systems” (J Med Chem, 2004) come the findings set out here.

The nature of series [1]: The chemical half-life by HPLC. Format: ADME. The method, boiled down:
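10 mM DMSO stocks diluted 100-fold to 100 µM in 100 mM Tris-HCl pH 7.3 with 260 µM ZnCl₂. Remaining parent measured over time by isocratic reverse-phase HPLC (phenyl column, 0.1% TFA with 65-85% methanol, 250-275 nm), using repeat or delayed injections. Half-life from one-phase exponential decay fit, maximum 1 and minimum 0.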

The test system of series [2] is MDA-MB-361. Put plainly: Ratio of the IC50 in thebeta-Gal- and CPG2-expressing cell line. Format: functional, Homo sapiens. The method, boiled down: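 Degree of activation: IC50 in β-Gal-expressing MDA MB 361 cells divided by IC50 in stCPG2(Q)3-expressing cells. Both IC50s are from sulforhodamine-B regrowth assays after two-stage prodrug exposure, fitted to a log dose-effect sigmoid.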

Substrate in series [3]: O=C(O)CCC[C@H](NC(=O)Nc1cc(F)c(N(CCCl)CCCl)c(F)c1)C(=O)O
The series is described as follows: Michaelis-Menten constant towards carboxypeptidase G2 enzyme. As to conditions: Pseudomonas aeruginosa. The method, boiled down:
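CPG2 (50 mU) with prodrug at 5-50 µM in 5 µM steps, diluted from DMSO concentrates into 100 mM Tris-HCl pH 7.3 with 260 µM ZnCl₂, 37 °C. Remaining prodrug measured by isocratic reverse-phase HPLC (phenyl column, 0.1% TFA/methanol, 250-275 nm) at 0, 5, 10, 15 and 20 min.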

For the molecule `O=C(O)CCC[C@H](NC(=O)Oc1cc(F)c(N(CCCl)CCCl)c(F)c1)C(=O)O`, the half-life (commonly how long it takes for the measured level to halve) in series [1] worked out at 45 min.

Take `CS(=O)(=O)OCCN(CCCl)c1c(F)cc(OC(=O)N[C@@H](CCCC(=O)O)C(=O)O)cc1F`: in series [2], the Degree of activation turned out to be 0.9 fold.

B1: Carboxypeptidase G2 (Pseudomonas aeruginosa (strain ATCC 15692 / PAO1 / 1C / PRS 101 / LMG12228)), Q9I056 (protein)
chain: MHARRLPRLLPLALAFLLSPAAFAADTPAAELLRQAEAERPAYLDTLRQLVAVDSGTGQAEGLGQLSALLAERLQALGAQVRSAPATPSAGDNLVATLDGTGSKRFLLMIHYDTVFAAGSAAKRPFREDAERAYGPGVADAKGGVAMVLHALALLRQQGFRDYGRITVLFNPDEETGSAGSKQLIAELARQQDYVFSYEPPDRDAVTVATNGIDGLLLEVKGRSSHAGSAPEQGRNAILELSHQLLRLKDLGDPAKGTTLNWTLARGGEKRNIIPAEASAEADMRYSDPAESERVLADARKLTGERLVADTEVSLRLDKGRPPLVKNPASQRLAETAQTLYGRIGKRIEPIAMRFGTDAGYAYVPGSDKPAVLETLGVVGAGLHSEAEYLELSSIAPRLYLTVALIRELSAD
Regarding B1, in series [3], the Km – broadly, the substrate concentration at which the rate is half of its maximum – was determined as 7.7 µM.
